Screening data from PubChem.
TAAR1 ag: human TAAR1 agonism; 360,000 compounds, 0.99% hits; activation, % at 3 µM; Q96RJ0; CHO RD-HGA16 TAAR1, Fluo-8 calcium fluorescence; vehicle wells 0%, saturating PEA agonist 100%;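 active = activation above the mean activation of all test compounds in the run plus 3 SD, cut at about 38% in these data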
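Test system: RD-HGA16 (CHO) cells co-expressing Gα16 and hTAAR1; dosing: one-point dosing at 3 µM (nominal); timing: 17-24 h seeding, 75 min 37 °C dye, 30 min RT; signal: kinetic Fluo-8 calcium fluorescence; read-out basis: % activation relative to PEA EC100 response; controls: DMSO and PEA EC100; replicates: n 1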
CHO parental Ca: counter-screen: ATP calcium response change in parental CHO cells; parental CHO-K1, ATP-induced calcium, Fluo-8 fluorescence; inhibition, % at 5.6 µM; 330,000 compounds, 0.63% hits; AID 463079;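 active = inhibition above that plate's mean sample inhibition plus 3 SD, cut at about 26% in these data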
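Material – parental CHO cells · Reagent – ATP stimulus · Compound – single nominal dose of 5.6 µM per compound · Detection – Fluo-8 fluorescence · Read-out basis – percent inhibition of calcium signal · Controls – ATP-challenged DMSO wells low, unchallenged DMSO wells high · Repeats – no replicates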
GPR7 antagonist: blocks human GPR7 receptor signaling | GPR7-expressing cells, fluorescence antagonist assay | 290,000 compounds, 1.1% hits | AID 1861 | inhibition, % at 4.4 µM | P48145; in the data active = inhibition above about 16%, passing the limit was not always enough;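 note: cells stimulated with the agonist NPW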
Target sequence (P48145 whole entry, looked up): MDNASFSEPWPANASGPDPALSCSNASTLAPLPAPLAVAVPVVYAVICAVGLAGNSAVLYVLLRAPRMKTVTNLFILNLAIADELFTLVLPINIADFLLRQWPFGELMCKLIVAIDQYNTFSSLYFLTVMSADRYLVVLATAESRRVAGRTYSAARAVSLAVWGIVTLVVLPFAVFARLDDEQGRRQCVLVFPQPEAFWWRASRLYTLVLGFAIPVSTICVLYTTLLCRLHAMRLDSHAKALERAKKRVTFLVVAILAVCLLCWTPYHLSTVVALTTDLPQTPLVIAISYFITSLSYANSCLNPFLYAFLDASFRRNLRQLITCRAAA
TAAR1 antag: human TAAR1 antagonism. 360,000 compounds, 1.5% hits. CHO RD-HGA16 TAAR1, Fluo-8 calcium fluorescence, antagonist. Q96RJ0. inhibition, % at 3 µM;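 active = inhibition above a per-plate cutoff, the mean inhibition of test compounds on that plate plus 3 SD, cut at about 49% in these data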
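Test system – hTAAR1-expressing CHO RD-HGA16 cells, Gα16-coupled · Reagent – β-PEA at EC80 concentration, post-compound challenge · Compound dosing – 3 µM, single point · Timing – 140 s kinetic read after compound, 140 s after agonist · Detection – Fluo-8 intracellular calcium dye fluorescence, real-time kinetic reads · Control set – DMSO and EC80 PEA controls · Repeats – n of 1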
OX1R antag-1: OX1R (human) antagonism | OX1R-expressing cells, FRET antagonist read-out | inhibition, % at 6.6 µM | 330,000 compounds, 1.8% hits; in the data active = inhibition mostly above about 38%, no sharp cut-off; inactive = mostly below about 40%
Target sequence (O43613 whole entry, looked up): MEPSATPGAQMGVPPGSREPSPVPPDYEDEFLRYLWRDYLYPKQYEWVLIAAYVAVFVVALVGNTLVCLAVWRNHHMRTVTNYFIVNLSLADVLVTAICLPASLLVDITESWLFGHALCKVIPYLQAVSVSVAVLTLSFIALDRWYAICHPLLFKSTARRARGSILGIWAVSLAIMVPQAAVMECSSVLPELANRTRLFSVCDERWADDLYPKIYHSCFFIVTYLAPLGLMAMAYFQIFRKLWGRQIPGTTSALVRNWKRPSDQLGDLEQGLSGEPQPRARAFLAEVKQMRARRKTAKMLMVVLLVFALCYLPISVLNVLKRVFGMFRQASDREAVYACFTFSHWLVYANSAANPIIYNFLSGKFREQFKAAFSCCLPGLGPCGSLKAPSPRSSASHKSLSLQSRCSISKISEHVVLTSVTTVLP
OX1R antag-2: blocks the human orexin 1 receptor; AID 434989; 330,000 compounds, 0.43% hits; CHO/OX1R cells, Fluo-8 calcium fluorescence, orexin A; inhibition, % at 5 µM; O43613;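 active = inhibition above its plate's threshold, mean inhibition of all tested compounds on the plate plus 3 SD, cut at about 37% in these data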
GPR7 antag cf: confirmation of human GPR7 antagonists. GPR7-expressing cells, calcium fluorescence antagonist mode. shares compounds with GPR7 antagonist. inhibition, % at 4.4 µM. 2,400 compounds, 52% hits; in the data active = inhibition above about 24%;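 note: stimulated with the GPR7 agonist NPW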
MCHR1 antag: MCHR1 (human) antagonism in GPR7 counter-screen. shares compounds with GPR7 antagonist. MCHR1-expressing cells, fluorescence antagonist assay. 2,400 compounds, 62% hits. inhibition, % at 4.4 µM; in the data active = inhibition above about 22%
Large screens that a line does not name were inactive (follow-up assays come after a bar, where shown). Sampled rows, rich in hits. Any-hit rate of the full collection: about 4.6%.

CC(=O)c1sc2nc(C)cc(C)c2c1N	none
C#CCNC(=O)C1=C[C@H](c2cn(C(C)=O)c3ccccc23)C[C@H](OCc2ccc(CO)cc2)O1	TAAR1 ag 44.1, GPR7 antagonist 38.3, TAAR1 antag 49.2 | GPR7 antag cf inactive | MCHR1 antag 38.1
Cc1ccc(S(=O)(=O)N2CCN(Cc3cccnc3)CC2)cc1	none
O=C(Nc1ccc(N2CCN(c3ncccc3C(F)(F)F)CC2)nc1)c1cccs1	GPR7 antagonist 21, TAAR1 antag 75 | GPR7 antag cf 35 | MCHR1 antag 81
Cc1ccccc1OCC(O)CNC1CCC(NCC(O)COc2ccccc2C)CC1 (configuration not stated)	GPR7 antagonist 77.0 | GPR7 antag cf 82.9 | MCHR1 antag 80.1
N/C(=N\c1nc(CSc2nnnn2-c2ccccc2)cc(=O)[nH]1)Nc1ccccc1	none
CCCCCCCCCCOC(=O)Cn1c(COc2ccccc2)[n+](C)c2ccccc21	CHO parental Ca 62.3, GPR7 antagonist 71.3, OX1R antag-2 72.5 | GPR7 antag cf 77.4 | MCHR1 antag 93.6
CCC(C)[C@H](NC(=O)C1(c2ccccc2)CCN(C(=O)OC(C)(C)C)CC1)C(=O)N[C@@H](C(=O)O)c1ccccc1 (some centres not stated)	GPR7 antagonist 27 | GPR7 antag cf inactive | MCHR1 antag inactive
Cc1ccc(-c2cc(C(=O)Nc3cc(C(=O)O)ccc3C)c3ccccc3n2)cc1	none
CC(=O)Nc1ccc(Nc2ncc([N+](=O)[O-])c(Nc3ccc(NC(C)=O)cc3)n2)cc1	none
O=C(CCN1CCOCC1)NNC(=O)c1ccc([N+](=O)[O-])cc1[N+](=O)[O-]	OX1R antag-1 49 (no result: GPR7 antagonist)
Cc1cc([N+](=O)[O-])cc(C)c1OCC(=O)N/N=C/c1ccc(OC(=O)c2ccccc2)cc1	none (no result: GPR7 antagonist) | MCHR1 antag inactive
Cc1cccc(OCC(=O)Nc2ccccc2N2CCN(C)CC2)c1	GPR7 antagonist 31 | GPR7 antag cf inactive | MCHR1 antag 49
CCCC(CCC)C(=O)Nc1ccc2c(c1)N(C(=O)CN1CCN(C)CC1)c1ccccc1CC2	GPR7 antagonist 58 | GPR7 antag cf 39 | MCHR1 antag 22
C=CCn1c(=N)n(CC(O)COc2ccccc2OC)c2ccccc21 (configuration not stated)	none
CC1(C)CCCC2(C)C1CCC1(C)OC(=O)CCC12 (configuration not stated)	none (no result: CHO parental Ca, GPR7 antagonist, OX1R antag-1, OX1R antag-2)
COc1ccc(S(=O)(=O)N2CCC(C(=O)NCc3ccco3)CC2)cc1	GPR7 antagonist 80.3 | GPR7 antag cf 24.3 | MCHR1 antag inactive
CC(C)CC(c1nnnn1C1CCCC1)N1CCN(c2ccccc2F)CC1 (configuration not stated)	none
CCCCC(=O)Nc1ncc([N+](=O)[O-])s1	none
CCOC(=O)[C@@H]1[C@H]2COc3ccc(Br)cc3[C@@H]2N2C(=O)N(c3ccc(F)cc3)C(=O)[C@@]12C	none (no result: GPR7 antagonist)
N#Cc1cnn2c1nc(N1CCOCC1)c1ccccc12	none
CCC(C(=O)OCC(=O)Nc1c(C)nn(-c2ccccc2)c1C)c1ccccc1 (configuration not stated)	none (no result: GPR7 antagonist)
COc1ccc(S(=O)(=O)N2CCC(C(=O)NCCc3ccc4c(c3)OCO4)CC2)cc1	GPR7 antagonist 27.7 | GPR7 antag cf inactive | MCHR1 antag inactive
CCN1CCN(CCCNC(=O)c2ccc3c(c2)N(Cc2ccc(C)cc2)CCS3)CC1	none (no result: TAAR1 ag, TAAR1 antag)
CC(=O)Nc1ccc(S(=O)(=O)NCCC(=O)OC(C)C(=O)c2ccc(C)cc2)cc1 (configuration not stated)	GPR7 antagonist 27 | GPR7 antag cf inactive | MCHR1 antag 45
CC(c1cccs1)N(Cc1ccco1)C(=S)Nc1ccc(F)c(Cl)c1 (configuration not stated)	none
COc1ccc(CC(=O)Nc2ccc(S(=O)(=O)N(C)C3CCN(C)CC3)cc2)cc1	none (no result: GPR7 antagonist)
CCn1c(C)nc2cc(N)ccc21	GPR7 antagonist 27 | GPR7 antag cf inactive | MCHR1 antag inactive
COc1cc(/C=N/NS(=O)(=O)c2ccc(C)c([N+](=O)[O-])c2)cc([N+](=O)[O-])c1O	none
CC(C)n1cnnc1SCC(=O)Nc1ccc(Br)cc1F	none
COc1ccc(OCC(=O)N/N=C2/C=C(C)CC2)cc1	none
O=C(CCNC(=O)c1ccccc1)NNC(=O)c1ccc(F)cc1	none (no result: GPR7 antagonist)
O=c1n(CC2CO2)c(=O)n(CC2CO2)c(=O)n1CC1CO1 (configuration not stated)	none (no result: CHO parental Ca, GPR7 antagonist, OX1R antag-1, OX1R antag-2)
COC(=O)Nc1nnc(/C=C/c2ccc(OC)cc2)s1	GPR7 antagonist 24 | GPR7 antag cf inactive | MCHR1 antag inactive
OCc1ccccc1N=c1ssnc1Cl	GPR7 antagonist 31.1 (no result: TAAR1 ag, TAAR1 antag) | GPR7 antag cf inactive | MCHR1 antag inactive
COc1ccc(NC(=O)Nc2ccc(F)c(Cl)c2)cc1	none
COC(=O)CCN(C1CCCCC1)S(=O)(=O)c1ccc(S(=O)(=O)NC2CCCCC2)cc1	GPR7 antagonist 40 | GPR7 antag cf 51 | MCHR1 antag 32
COc1cccc(CNC(=O)c2ccc(S(=O)(=O)N3CCCC3)cc2)c1	none
Cc1ccc(C(=O)N2CCCCC2)cc1S(=O)(=O)N1CCCCCC1	GPR7 antagonist 21 | GPR7 antag cf 25 | MCHR1 antag inactive
O=c1c2c(nc3cc(-c4ccc(F)cc4)[nH]n13)CCC2	GPR7 antagonist 30 | GPR7 antag cf inactive | MCHR1 antag inactive
CCc1cccc(CC)c1NC(=O)CN1CC(C)SC1=NC1CCCCC1 (configuration not stated)	GPR7 antagonist 38 | GPR7 antag cf 55 | MCHR1 antag 33
CN(C)c1cc(Nc2ccc(O)cc2)c([N+](=O)[O-])c2nonc12	none
Clc1ccc2scc(CN3CCCC3)c2c1	none (no result: GPR7 antagonist)
Cc1ccc(S(=O)(=O)N(C)C[C@@H]2OCCCC[C@@H](C)Oc3ccc(NS(=O)(=O)c4c(C)noc4C)cc3C(=O)N([C@H](C)CO)C[C@@H]2C)cc1	none (no result: CHO parental Ca, GPR7 antagonist, OX1R antag-1, OX1R antag-2)
O=C(O)c1ccc(CNS(=O)(=O)c2ccc3ccccc3c2)cc1	GPR7 antagonist 23 | GPR7 antag cf inactive | MCHR1 antag inactive
O=C(Nc1cccc(S(=O)(=O)Nc2ccc(Cl)cc2)c1)c1ccc(Cl)nc1	GPR7 antagonist 24 | GPR7 antag cf 66 | MCHR1 antag 70
COc1ccc(CNC(=O)Nc2nc(C(N)CCc3ccccc3)cs2)cc1 (configuration not stated)	none (no result: CHO parental Ca, GPR7 antagonist, OX1R antag-1, OX1R antag-2)
